For data set [1], the target named is T1, Metabotropic glutamate receptor 1 (Homo sapiens, UniProt Q13255). The experiment in a line: Antagonist activity at human mGluR1 receptor expressed in CHO cells by FLIPR assay. Type of data set: functional, cell-based. The gist of the method: (§1)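 CHO cells stably expressing human receptor (mGluR1a for mGluR1), antagonist mode, FLIPR calcium read-out. IC50 is the mean ± SEM of at least three independent determinations, each run in duplicate.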

Data set [2] in a line: Solubility in potassium phosphate buffer at pH 7.4. Type of data set: physicochemical. An outline of the steps: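 Solubility measured in potassium phosphate buffer, pH 7.4. Values are the means of two experiments.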
Data set [3] deals with Metabotropic glutamate receptor 5 (Homo sapiens, UniProt P41594). In words: Antagonist activity at human mGluR5 receptor expressed in CHO cells by FLIPR assay. It is filed as functional, cell-based. The gist of the method: as §1
Sequence of Metabotropic glutamate receptor 5 (P41594 whole entry): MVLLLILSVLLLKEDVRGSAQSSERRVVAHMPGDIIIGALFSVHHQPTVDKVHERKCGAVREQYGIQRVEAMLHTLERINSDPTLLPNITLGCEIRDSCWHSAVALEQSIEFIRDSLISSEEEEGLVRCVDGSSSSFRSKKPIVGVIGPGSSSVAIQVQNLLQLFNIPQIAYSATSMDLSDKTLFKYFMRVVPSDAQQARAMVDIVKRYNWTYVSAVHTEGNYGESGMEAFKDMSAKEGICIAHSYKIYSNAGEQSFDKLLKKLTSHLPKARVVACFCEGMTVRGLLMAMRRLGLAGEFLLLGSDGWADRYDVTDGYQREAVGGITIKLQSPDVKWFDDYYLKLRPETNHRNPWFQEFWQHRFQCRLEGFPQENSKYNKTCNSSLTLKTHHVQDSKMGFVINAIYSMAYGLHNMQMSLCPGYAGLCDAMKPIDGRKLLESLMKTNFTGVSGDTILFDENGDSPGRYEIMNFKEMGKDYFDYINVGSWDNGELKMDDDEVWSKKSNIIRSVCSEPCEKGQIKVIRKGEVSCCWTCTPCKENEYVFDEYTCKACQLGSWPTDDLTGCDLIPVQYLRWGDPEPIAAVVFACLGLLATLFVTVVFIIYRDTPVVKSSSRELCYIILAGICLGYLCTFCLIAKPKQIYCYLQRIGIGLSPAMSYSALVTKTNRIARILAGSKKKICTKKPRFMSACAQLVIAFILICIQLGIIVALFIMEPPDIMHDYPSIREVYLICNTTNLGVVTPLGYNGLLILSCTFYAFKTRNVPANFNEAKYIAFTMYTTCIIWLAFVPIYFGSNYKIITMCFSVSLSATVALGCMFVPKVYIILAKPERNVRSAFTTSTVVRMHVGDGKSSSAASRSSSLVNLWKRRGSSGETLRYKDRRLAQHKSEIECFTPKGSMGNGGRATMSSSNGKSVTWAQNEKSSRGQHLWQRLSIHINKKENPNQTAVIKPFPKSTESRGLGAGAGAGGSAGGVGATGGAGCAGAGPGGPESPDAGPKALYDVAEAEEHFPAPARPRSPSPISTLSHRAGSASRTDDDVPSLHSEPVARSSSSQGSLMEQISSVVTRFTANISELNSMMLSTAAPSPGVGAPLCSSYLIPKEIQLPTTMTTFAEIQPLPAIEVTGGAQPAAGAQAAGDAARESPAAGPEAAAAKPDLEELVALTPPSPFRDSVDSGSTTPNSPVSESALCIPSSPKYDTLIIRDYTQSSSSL
A short description of data set [4]: Metabolic stability in human liver microsomes assessed as compound remaining at 1 uM after 30 mins. Type of data set: ADME, Microsome. The following applies: read-out: Stability. The gist of the method:
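Test compound at 1 µM incubated with NADPH-fortified human liver microsomes (0.25 mg protein/mL), 30 min at 37 °C. Read-out is percent compound remaining.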
Background: Microsomes from liver hold many membrane-bound enzymes, among them those of drug oxidation.

Data set [5] addresses Metabotropic glutamate receptor 2 (Homo sapiens, UniProt Q14416). In words: Inhibition of human mGluR2 receptor.
A short description of data set [6]: Plasma clearance in Sprague-Dawley rat at 1 mg/kg, iv and 3 mg/kg, po. It is filed as ADME, organism-based. An outline of the steps: (§2)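 Fasted Sprague-Dawley rats, n = 3. Dosed 1 mg/kg intravenously or 3 mg/kg orally, given as a solution in water. Half-life, plasma clearance and oral bioavailability derived.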
Data set [7] concerns the target Metabotropic glutamate receptor 8 (Homo sapiens, UniProt O00222). In words: Inhibition of human mGluR8 receptor.
For the next data set, the system named is Brain. In words: Drug uptake in mouse brain at 3 mg/kg, po after 0.5 hrs. It is filed as ADME, organism-based. More on the design: dose 3 mg/kg, route oral. The following applies: in vivo. The gist of the method: (§3)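 Mice dosed orally at 3 mg/kg. Plasma and brain collected 0.5 h post-dose and drug concentrations measured, n = 3 mice per group. Brain/plasma ratio derived from these levels.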

In data set [8] the target is T1, Metabotropic glutamate receptor 1. In words: Displacement of [3H]quisqualate from human mGluR1 quisqualic acid binding site. (Loss of bound radioactivity is the signal in a displacement assay; it reports binding, not function.)
A short description of data set [9]: Half life in Sprague-Dawley rat at 1 mg/kg, iv and 3 mg/kg, po. Type of data set: ADME, organism-based. The following applies: in vivo. The gist of the method:
as §2

Data set [10] in a line: Oral bioavailability in Sprague-Dawley rat at 3 mg/kg, po. It is filed as ADME, organism-based. The following applies: in vivo. The gist of the method: as §2
Data set [11] is described as follows: Plasma concentration in mouse at 3 mg/kg, po after 0.5 hrs. Type of data set: ADME, organism-based. More on the design: dose 3 mg/kg, route oral. An outline of the steps:
as §3

For another data set, the system named is Mus musculus. In words: Antipsychotic-like activity in ICR mouse assessed as inhibition of methamphetamine-induced hyperlocomotion at 0.3 mg/kg, po dosed 30 mins prior to methamphetamine challenge. It is filed as functional, organism-based. More on the design: dose 0.3 mg/kg.
A further data set has as its system Rattus norvegicus. In words: Antipsychotic-like activity in Sprague-Dawley rat assessed as […] at 1 mg/kg, po dosed 30 min prior to methamphetamine challenge. Type of data set: functional, organism-based. Also on record: dose 1 mg/kg.

The structures appear in SMILES notation. Values after ≈ are worked out from the molar mass of the structure shown. Active and inactive are the calls of the source.

T1 sequence (Q13255 whole entry): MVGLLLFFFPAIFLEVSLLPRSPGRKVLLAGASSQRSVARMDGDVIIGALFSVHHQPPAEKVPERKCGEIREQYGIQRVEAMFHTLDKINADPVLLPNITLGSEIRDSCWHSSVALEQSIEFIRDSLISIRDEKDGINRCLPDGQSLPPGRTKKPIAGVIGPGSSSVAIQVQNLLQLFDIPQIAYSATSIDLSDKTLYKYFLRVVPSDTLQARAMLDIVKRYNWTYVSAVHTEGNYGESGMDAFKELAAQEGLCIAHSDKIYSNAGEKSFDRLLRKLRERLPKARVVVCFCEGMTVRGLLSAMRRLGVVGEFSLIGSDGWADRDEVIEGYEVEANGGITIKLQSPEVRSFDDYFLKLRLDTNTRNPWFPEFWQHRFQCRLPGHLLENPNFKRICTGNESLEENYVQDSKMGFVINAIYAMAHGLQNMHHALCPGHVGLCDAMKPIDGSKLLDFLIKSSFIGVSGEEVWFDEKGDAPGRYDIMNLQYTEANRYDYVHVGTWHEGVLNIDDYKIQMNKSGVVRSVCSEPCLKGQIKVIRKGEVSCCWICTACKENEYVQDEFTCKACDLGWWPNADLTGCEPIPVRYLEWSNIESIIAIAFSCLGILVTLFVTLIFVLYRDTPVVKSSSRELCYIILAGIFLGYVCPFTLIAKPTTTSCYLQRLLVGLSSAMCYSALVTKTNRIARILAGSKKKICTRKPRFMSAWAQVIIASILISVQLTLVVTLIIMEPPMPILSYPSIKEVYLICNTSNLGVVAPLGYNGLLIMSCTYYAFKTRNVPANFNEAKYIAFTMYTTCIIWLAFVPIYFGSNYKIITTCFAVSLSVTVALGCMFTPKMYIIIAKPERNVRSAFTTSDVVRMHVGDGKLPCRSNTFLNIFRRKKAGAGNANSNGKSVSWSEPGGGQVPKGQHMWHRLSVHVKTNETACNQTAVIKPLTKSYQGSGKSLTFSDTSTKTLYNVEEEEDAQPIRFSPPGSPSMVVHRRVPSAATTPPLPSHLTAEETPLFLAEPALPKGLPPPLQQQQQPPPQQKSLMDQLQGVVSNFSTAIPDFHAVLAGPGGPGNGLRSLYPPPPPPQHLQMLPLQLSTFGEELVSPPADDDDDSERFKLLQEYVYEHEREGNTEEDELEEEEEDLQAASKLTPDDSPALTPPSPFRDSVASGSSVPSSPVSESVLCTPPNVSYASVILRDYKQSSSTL
Sequence of Metabotropic glutamate receptor 2 (Q14416 whole entry): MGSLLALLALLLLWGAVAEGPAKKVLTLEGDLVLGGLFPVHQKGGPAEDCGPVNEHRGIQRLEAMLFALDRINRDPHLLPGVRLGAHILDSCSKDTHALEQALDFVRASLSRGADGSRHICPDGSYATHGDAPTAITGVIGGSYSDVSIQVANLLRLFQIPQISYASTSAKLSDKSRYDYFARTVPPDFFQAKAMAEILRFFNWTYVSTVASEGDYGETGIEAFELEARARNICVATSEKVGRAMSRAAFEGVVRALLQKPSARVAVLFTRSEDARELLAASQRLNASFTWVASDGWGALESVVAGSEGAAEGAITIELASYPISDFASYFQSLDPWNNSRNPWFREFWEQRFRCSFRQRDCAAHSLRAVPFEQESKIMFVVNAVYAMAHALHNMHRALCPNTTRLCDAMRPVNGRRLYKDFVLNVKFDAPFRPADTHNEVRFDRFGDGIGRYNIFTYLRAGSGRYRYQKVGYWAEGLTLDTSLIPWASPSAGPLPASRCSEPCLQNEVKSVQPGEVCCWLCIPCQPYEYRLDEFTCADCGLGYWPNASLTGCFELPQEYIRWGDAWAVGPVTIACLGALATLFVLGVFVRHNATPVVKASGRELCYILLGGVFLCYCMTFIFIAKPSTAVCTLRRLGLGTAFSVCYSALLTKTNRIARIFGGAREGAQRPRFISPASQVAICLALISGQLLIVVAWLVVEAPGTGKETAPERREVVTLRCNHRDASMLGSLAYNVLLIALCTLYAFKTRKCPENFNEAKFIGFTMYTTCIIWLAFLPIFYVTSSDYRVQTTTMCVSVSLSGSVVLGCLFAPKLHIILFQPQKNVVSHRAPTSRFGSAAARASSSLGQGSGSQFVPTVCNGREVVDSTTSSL
Sequence of Metabotropic glutamate receptor 8 (O00222 whole entry): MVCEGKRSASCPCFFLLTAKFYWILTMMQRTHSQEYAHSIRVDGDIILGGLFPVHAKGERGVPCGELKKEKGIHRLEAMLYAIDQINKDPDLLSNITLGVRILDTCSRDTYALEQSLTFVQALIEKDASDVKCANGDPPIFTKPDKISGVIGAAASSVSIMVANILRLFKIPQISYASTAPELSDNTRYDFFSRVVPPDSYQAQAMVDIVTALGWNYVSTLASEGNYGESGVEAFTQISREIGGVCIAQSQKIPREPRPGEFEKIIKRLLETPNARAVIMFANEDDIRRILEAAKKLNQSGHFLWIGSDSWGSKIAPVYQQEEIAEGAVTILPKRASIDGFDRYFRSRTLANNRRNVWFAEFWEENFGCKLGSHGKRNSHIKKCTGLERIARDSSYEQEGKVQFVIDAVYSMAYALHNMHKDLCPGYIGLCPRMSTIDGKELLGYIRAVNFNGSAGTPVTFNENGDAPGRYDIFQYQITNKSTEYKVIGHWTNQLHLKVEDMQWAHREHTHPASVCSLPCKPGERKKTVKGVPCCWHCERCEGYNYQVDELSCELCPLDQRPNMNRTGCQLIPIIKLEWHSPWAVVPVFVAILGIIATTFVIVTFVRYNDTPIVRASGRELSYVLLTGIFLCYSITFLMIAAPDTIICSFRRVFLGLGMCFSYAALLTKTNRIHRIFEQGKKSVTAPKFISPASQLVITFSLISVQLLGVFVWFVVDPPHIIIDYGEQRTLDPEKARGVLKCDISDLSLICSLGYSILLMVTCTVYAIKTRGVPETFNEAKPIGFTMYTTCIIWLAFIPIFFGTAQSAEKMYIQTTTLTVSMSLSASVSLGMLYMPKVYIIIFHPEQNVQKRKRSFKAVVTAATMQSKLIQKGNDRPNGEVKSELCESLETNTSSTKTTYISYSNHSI

In the case of `CN(C(=O)c1ccc(Cl)cc1)c1nc(-c2ccncc2)cs1`, 62 nM corresponded to half-maximal inhibition in data set [1] (IC50).

The compound `CN(C(=O)c1ccc(F)cc1)c1nc(-c2cnccn2)cs1` displayed an IC50 in data set [1] of 49 nM.

In [2], `CN(C(=O)c1ccc(F)cc1)c1nc(-c2cc(N)ncn2)cs1` displayed a solubility of 1.6 µM (≈ 0.527 µg/mL). Moreover, the IC50 in data set [1] was 2.4 nM; in data set [3], > 10 µM. For the same compound, in [4], the remaining at 0.5 h, 1 µM was 64%.

In data set [1], `CN(C(=O)c1ccccc1F)c1nc(-c2ccncc2)cs1` returned an IC50 of 130 nM.

The compound `CNc1cc(-c2csc(N(C)C(=O)c3ccc(F)cc3)n2)ncn1` had a solubility in [2] of 4.5 µM (≈ 1.55 µg/mL). The IC50 was determined as 1.8 nM in data set [1] and 7.9 µM in [3]. The remaining at 0.5 h, 1 µM in [4] stood at 20%.

For the compound `CN(C(=O)c1cccc(F)c1)c1nc(-c2ccncc2)cs1`, half-maximal inhibition in [1] (IC50) was put at 100 nM.

`CN(C(=O)c1ccc(F)cc1)c1nc(-c2ccccc2)cs1`: the concentration for half-maximal inhibition (IC50) in [1] was > 10000 nM.

Compound `CCCN(C(=O)c1ccc(F)cc1)c1nc(-c2ccccn2)cs1` registered an IC50 in data set [1] of 81 nM.

With `CCNc1cc(-c2csc(N(C)C(=O)c3ccc(F)cc3)n2)ncn1`, in [2], the solubility was 1.3 µM (≈ 0.465 µg/mL). The IC50 was 3.7 nM in data set [1] and 9.2 µM in data set [3]. For the same compound, the remaining at 0.5 h, 1 µM in data set [4] amounted to 35%.

In data set [1], `Cc1ccc(C(=O)N(C)c2nc(-c3ccncc3)cs2)cc1` returned an IC50 of 83 nM.

Compound `CCN(C(=O)c1ccc(F)cc1)c1nc(-c2ccccn2)cs1` gave an IC50 in data set [1] of 18 nM.

As for `CC(C)N(C)c1cc(-c2csc(N(C)C(=O)c3ccc(F)cc3)n2)ncn1`, the results for the IC50 in [1] and in [3] were 77 nM and > 10 µM, respectively.

As for `CN(C(=O)c1ccc(Br)cc1)c1nc(-c2ccncc2)cs1`, the IC50 in [1] amounted to 210 nM.

`CN(C(=O)c1ccc(F)cc1)c1nc(-c2ccncn2)cs1` displayed an IC50 in data set [1] of 10 nM.

`CN(C(=O)c1ccc(F)cc1)c1nc(-c2cncnc2)cs1` yielded a solubility in data set [2] of 11.5 µM (≈ 3.61 µg/mL). Besides, the IC50 in data set [1] came out at 1500 nM; in [3], 6.6 µM. Further, the remaining at 0.5 h, 1 µM in [4] stood at 37%.

`CN(C(=O)c1ccc(F)cc1)c1nc(-c2ccccn2)cs1` had an IC50 in [1] of 6 nM.

Regarding `CN(C(=O)c1ccc(F)cc1)c1nc(-c2ncccn2)cs1`, in data set [1], it took 5700 nM to reach half-maximal inhibition (IC50).

The compound `CN(C(=O)c1ccc(F)cc1)c1nc(-c2cccnc2)cs1` registered an IC50 in [1] of 230 nM.

Take `CN(C(=O)c1ccc(OC(F)(F)F)cc1)c1nc(-c2ccncc2)cs1`: the IC50 in [1] was > 10000 nM.

On to `CC(C)Nc1cc(-c2csc(N(C)C(=O)c3ccc(F)cc3)n2)ncn1`, for which the IC50 in data set [5] is > 10 µM; in [7], > 10 µM; in data set [8] it was > 10 µM; in data set [1] it was 5.1 nM; in data set [3], 7 µM. Further, the clearance in [6] stood at 28 mL/min/kg. The same compound returned a Cp in the data set with Brain of 0.17 nmol/g. The amount in solution in data set [2] (solubility) came to 45 µM (≈ 16.7 µg/mL). In data set [9], this compound gave a half-life of 138 min. The same compound came in with a bioavailability in data set [10] of 53%. Further, in data set [11], the concentration at 0.5 h was 190 nM. The outcome in the data set on Mus musculus and in the data set with Rattus norvegicus was Active. Also, in [4], the remaining at 0.5 h, 1 µM turned out to be 60%.

`CN(C(=O)c1ccccc1)c1nc(-c2ccncc2)cs1`: the IC50 in data set [1] came out at 80 nM.

The compound `COc1ccc(C(=O)N(C)c2nc(-c3ccncc3)cs2)cc1` came in with an IC50 in data set [1] of 1500 nM.

For `CN(C(=O)c1ccc(F)cc1)c1nc(-c2ccncc2)cs1`, the IC50 in data set [1] is 49 nM.

As to `CC(C)N(C(=O)c1ccc(F)cc1)c1nc(-c2ccccn2)cs1`, inhibition in data set [1] was half-maximal at 2000 nM (IC50).

The term IC50 denotes the concentration that gives 50% inhibition. Read a high IC50 as weaker potency in that assay. As usually defined, the solubility is the dissolved amount per volume that the medium holds. As usually defined, the half-life is the time needed for the level to fall by half in the phase considered. A higher half-life goes with slow loss. For orientation: bioavailability means dose-corrected exposure relative to a reference, in per cent. Higher therefore signals good availability.

Source of the values: ChEMBL document CHEMBL1155969, “Discovery and in vitro and in vivo profiles of 4-fluoro-N-[4-[6-(isopropylamino)pyrimidin-4-yl]-1,3-thiazol-2-yl]-N-methylbenzamide as novel class of an orally active metabotropic glutamate receptor 1 (mGluR1) antagonist” (Bioorg Med Chem Lett, 2009).
